Assay results as given in ChEMBL document CHEMBL1811811, “Characterization of anticancer properties of 2,6-diisopropylphenol-docosahexaenoate and analogues in breast cancer cells” (Bioorg Med Chem, 2010).
Activity calls are given as the source filed them. The rule behind the calls is not given here.

Assays:
MDA-MB-231 [1] = experiment: Growth inhibition of human MDA-MB-231 cells after 48 hrs by WST1 assay; format: functional, cell-based
In short: (§1)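 Cells seeded at 5000/well, grown overnight (18 h) in DMEM complete medium, then switched to DMEM with 2% FBS plus treatment for 48 h at 37 °C, 5% CO2; ethanol vehicle control. WST-1 read at day 0 (baseline, X) and end; growth normalized as (Y−X)/X×100, 100 to 0 = growth inhibition, 0 to −100 = cell death. Mean ± SD, at least four experiments.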

MDA-MB-231 [2] = experiment: Total growth inhibition of human MDA-MB-231 cells after 48 hrs by WST1 assay; format: functional; in short: as §1
MDA-MB-231 [3] = experiment: Induction of apoptosis in human MDA-MB-231 cells assessed as viable cells at 1 uM after 24 hrs by annexin V/propidium iodide staining based FACS flow cytometry (reference value: 89 +/- 1 %); format: functional; conditions: MDA-MB-231, 24 h, read-out: Activity
MCF7 [4] = experiment: Cytotoxicity against human MCF7 cells at 25 uM after 48 hrs by WST1 assay; format: functional, cell-based; in short: as §1
MDA-MB-231 [5] = experiment: Cytotoxicity against human MDA-MB-231 cells at 10 uM after 48 hrs by WST1 assay; format: functional, cell-based; in short: as §1
MCF7 [6] = experiment: Growth inhibition of human MCF7 cells at 25 uM after 48 hrs by WST1 assay; format: functional, cell-based; in short: as §1
MDA-MB-231 [7] = experiment: Induction of apoptosis in human MDA-MB-231 cells assessed as viable cells at 10 uM after 24 hrs by annexin V/propidium iodide staining based FACS flow cytometry (reference value: 89 +/- 1 %); format: functional; conditions: MDA-MB-231, 24 h, read-out: Activity
MDA-MB-231 [8] = experiment: Induction of apoptosis in human MDA-MB-231 cells assessed as apoptotic cells at 1 uM after 24 hrs by annexin V/propidium iodide staining based FACS flow cytometry (reference value: 1.8 +/- 0.3 %); format: functional
MDA-MB-231 [9] = experiment: Induction of apoptosis in human MDA-MB-231 cells assessed as apoptotic cells at 10 uM after 24 hrs by annexin V/propidium iodide staining based FACS flow cytometry (reference value: 1.8 +/- 0.3 %); format: functional
MDA-MB-231 [10] = experiment: Induction of apoptosis in human MDA-MB-231 cells assessed as necrotic cells at 1 uM after 24 hrs by annexin V/propidium iodide staining based FACS flow cytometry (reference value: 9.2 +/- 0.8 %); format: functional
MDA-MB-231 [11] = experiment: Induction of apoptosis in human MDA-MB-231 cells assessed as necrotic cells at 10 uM after 24 hrs by annexin V/propidium iodide staining based FACS flow cytometry (reference value: 9.2 +/- 0.8 %); format: functional
MDA-MB-361 [12] = experiment: Growth inhibition of human MDA-MB-361 cells at 25 uM after 48 hrs by WST1 assay; format: functional, cell-based; in short: as §1
MDA-MB-361 [13] = experiment: Cytotoxicity against human MDA-MB-361 cells at 25 uM after 48 hrs by WST1 assay; format: functional, cell-based; in short: as §1
AU565 [14] = experiment: Growth inhibition of human AU565 cells at 25 uM after 48 hrs by WST1 assay; format: functional, cell-based; in short: as §1
AU565 [15] = experiment: Cytotoxicity against human AU565 cells at 25 uM after 48 hrs by WST1 assay; format: functional, cell-based; in short: as §1
HMEC [16] = experiment: Growth inhibition of human HMEC cells at 25 uM after 48 hrs by WST1 assay; format: cell-based; in short: as §1
HMEC [17] = experiment: Cytotoxicity against human HMEC cells at 25 uM after 48 hrs by WST1 assay; format: cell-based; in short: as §1
Serum [18] = experiment: Stability in human serum at 1 mM incubated for 2 hrs at 37 degC by HPLC; conditions: 1000 µM
Serum [19] = experiment: Stability in mouse serum at 1 mM incubated for 2 hrs at 37 degC by HPLC; conditions: 1000 µM
MDA-MB-231 [20] = experiment: Growth inhibition of human MDA-MB-231 cells at 25 uM after 48 hrs by WST1 assay; format: functional, cell-based; in short: as §1
[21] = target: T1, Histone deacetylase (Homo sapiens) (UniProt Q13547+O15379+Q9UBN7+Q92769+Q9UQL6+Q8WUI4+Q9BY41+Q96DB2+P56524+Q9UKV0+Q969S8); experiment: Inhibition of HDAC in human MDA-MB-231 cells up to 25 uM after 2 hrs relative to control; format: cell-based
In short: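 MDA-MB-231 cells treated 2 h at 37 °C in DMEM with 2% FBS with varying concentrations; rinsed in PBS, trypsinized, normalized to 2×10^6 cells/mL in PBS with 0.1% Triton X-100, sonicated on ice. Total (non-specific) HDAC activity measured with a fluorometric kit; trichostatin A used for maximum inhibition to correct non-specific readings. Expressed as % of total HDAC activity versus vehicle.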

[22] = target: T1, Histone deacetylase (Homo sapiens); experiment: Inhibition of HDAC in human MDA-MB-231 cells after 2 hrs; format: cell-based
In short: (§2)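 Cells exposed 2 h at 37 °C to varying concentrations in DMEM/2% FBS, washed, trypsinized, adjusted to 2×10^6 cells/mL in PBS with 0.1% Triton X-100, and sonicated on ice. Total HDAC activity measured with a fluorometric kit; trichostatin A used as maximum inhibition to correct non-specific signal. Expressed as % of total HDAC activity versus vehicle.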

[23] = target: T1, Histone deacetylase (Homo sapiens); experiment: Inhibition of HDAC in human MDA-MB-231 cells at 10 to 25 uM after 2 hrs relative to control; format: cell-based; in short: as §2
[24] = Homo sapiens, MDA-MB-231, 48 h, read-out: IC50

Row | Compound | viability at 1 µM (MDA-MB-231 [3]) | Activity (MCF7 [4]) | growth inhibition (GI) (MDA-MB-231 [1]) | IC50 (MDA-MB-231 [1]; [24]) | TGI (MDA-MB-231 [2]; MDA-MB-231, 48 h) | growth inhibition (GI) (MCF7 [6]) | viability at 10 µM (MDA-MB-231 [7]) | Activity (MDA-MB-231 [8]) | Activity (MDA-MB-231 [9]) | Activity (MDA-MB-231 [10]) | Activity (MDA-MB-231 [11]) | growth inhibition (GI) (MDA-MB-361 [12]) | Activity (MDA-MB-361 [13]) | growth inhibition (GI) (AU565 [14]) | Activity (AU565 [15]) | Activity (HMEC [16]) | Activity (HMEC [17]) | also measured
1 | CC/C=C\C/C=C\C/C=C\C/C=C\C/C=C\C/C=C\CCC(=O)Nc1ccccc1 |  |  |  |  |  |  |  |  |  |  |  |  |  |  |  |  |  | IC50 (MDA-MB-231 [1]; mda-mb-231): Not Active; TGI (MDA-MB-231 [2]): inactive
2 | CC/C=C\C/C=C\C/C=C\C/C=C\C/C=C\C/C=C\CCC(=O)Oc1ccccc1C(C)C | 89.6% | Active | Dose-dependent effect | 8.2 µM | 12.1 µM | Active | 36.2% | 1.8% | 26.4% | 8.6% | 37.5% | Active | Active | Active | Active | Non-toxic | Non-toxic | Activity (MDA-MB-231 [5]): Active; Stability (Serum [18]): Stable; Stability (Serum [19]): Stable
3 | CC/C=C\C/C=C\C/C=C\C/C=C\C/C=C\C/C=C\CCC(=O)O [DOCONEXENT] | 90.3% |  | Dose-dependent effect |  |  |  | 87.6% | 2.1% | 1.8% | 7.6% | 10.7% |  |  |  |  |  |  | growth inhibition (GI) (MDA-MB-231 [20]): inactive; inhibition [21]: inactive; Stability (Serum [18]): Stable; Stability (Serum [19]): Stable
4 | CC/C=C\C/C=C\C/C=C\C/C=C\C/C=C\C/C=C\CCC(=O)Oc1ccc(C(C)C)cc1C(C)C |  |  | Dose-dependent effect | 7.3 µM | 12.6 µM |  |  |  |  |  |  |  |  |  |  |  |  | 
5 | CC/C=C\C/C=C\C/C=C\C/C=C\C/C=C\C/C=C\CCC(=O)Oc1c(C(C)C)cccc1C(C)C | 90.5% | Active | Dose-dependent effect | 2.9 µM | 4.2 µM | Active | 37.4% | 1.8% | 22.2% | 7.7% | 40.4% | Active | Active | Active | Active | Non-toxic | Non-toxic | Activity (MDA-MB-231 [5]): Active; inhibition [22]: Dose-dependent effect; inhibition [23]: 30%; Stability (Serum [18]): Stable; Stability (Serum [19]): Stable
6 | CC(C)c1ccccc1O | 93.7% | inactive |  |  |  | inactive | 88.8% | 1.5% | 2.2% | 4.9% | 9% | inactive | inactive | inactive | inactive | Non-toxic | Non-toxic | 
7 | CC(C)c1cccc(C(C)C)c1O [PROPOFOL] | 90.9% | inactive |  |  |  | inactive | 88.2% | 2% | 2.4% | 7.1% | 9.4% | inactive | inactive | inactive | inactive | Non-toxic | Non-toxic | inhibition [21]: inactive
8 | CC/C=C\C/C=C\C/C=C\C/C=C\C/C=C\C/C=C\CCC(=O)Nc1ccccc1C(C)C |  |  |  | 6.5 µM | 8.5 µM |  |  |  |  |  |  |  |  |  |  |  |  | 
9 | Oc1ccccc1C1CCCCC1 |  |  |  |  |  |  |  |  |  |  |  |  |  |  |  |  |  | growth inhibition (GI) (MDA-MB-231 [20]): Active
10 | CC/C=C\C/C=C\C/C=C\C/C=C\C/C=C\C/C=C\CCC(=O)Nc1c(C(C)C)cccc1C(C)C |  |  |  | 3.7 µM | 5.5 µM |  |  |  |  |  |  |  |  |  |  |  |  | 
11 | CC/C=C\C/C=C\C/C=C\C/C=C\C/C=C\C/C=C\CCC(=O)Oc1ccccc1C1CCCCC1 |  |  | Dose-dependent effect | 8.4 µM | 18.7 µM |  |  |  |  |  |  |  |  |  |  |  |  | 
12 | CC/C=C\C/C=C\C/C=C\C/C=C\C/C=C\C/C=C\CCC(=O)Oc1ccccc1 |  |  | inactive | > 25 µM | > 25 µM |  |  |  |  |  |  |  |  |  |  |  |  | 
